From ChEMBL document CHEMBL1123882, “Potential antitumor agents. 51. Synthesis and antitumor activity of substituted phenazine-1-carboxamides” (J Med Chem, 1987)

Legend:
[1] = Lipophilicity (HPLC); type: physicochemical
P388 [2] = experiment: (§1) Average increase in life span of treated animals over control groups of tumor-bearing untreated animals when given at optimal dose (in vivo); type: functional, Mus musculus
Method in brief: (§2)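 Mice inoculated ip with 10^6 P388 cells (drug ip on days 1, 5, 9) or iv with 10^6 Lewis lung cells (drug ip on days 5, 9, 13). Drug given as a solution in 0.1 mL 30% v/v EtOH/water, in mg/kg per day. Value is the average life-span increase versus untreated tumor-bearing controls at the optimal dose. Significance thresholds: ILS >20% (P388), >40% (LL). Groups of six.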

P388 [3] = experiment: Optimal dose in mg/kg administered intraperitoneally on days 1,5 and 9 required to inhibit the growth of P388 leukemia cells was determined (in vivo); type: functional, Mus musculus
Method in brief: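 Mice were inoculated ip with 10^6 P388 cells. Drug was given ip as a solution in 0.1 mL 30% v/v EtOH/water on days 1, 5 and 9. The optimal dose (mg/kg per day) is the one giving maximal increase in life span; survivors were scored at 50 days, in groups of six.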

[4] = test system: Lewis lung carcinoma cell line; experiment: (§3) Average increase in life span of treated animals over control groups of tumor-bearing untreated animals when given at optimal dose; NA means no significant activity (in vivo); type: functional, organism-based; conditions: Mus musculus
Method in brief: (§4)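 Mice received drug ip as a solution in 0.1 mL 30% v/v EtOH/water at the optimal dose. For P388, 10^6 cells were inoculated ip and drug given on days 1, 5 and 9. For LL, 10^6 cells were inoculated iv and drug given on days 5, 9 and 13. ILS is the mean life-span increase over untreated tumor-bearing controls, significant above 20% (P388) or 40% (LL). Groups were of six. NA means no significant activity up to acutely toxic doses.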

L1210 [5] = experiment: Nanomolar concentration required to reduce the growth of L1210 cells in culture to 50% of control values after 70 h (in vitro); type: functional, cell-based; conditions: Mus musculus, L1210, 70 h
Method in brief: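 L1210 cells were grown in culture with drug for 70 h. IC50 is the drug concentration (nM) reducing growth to 50% of control values.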

[6] = test system: Lewis lung carcinoma cell line; experiment: Optimal dose required after intraperitoneal administration on days 5,9 and 13 to inhibit the growth of lewis lung carcinoma (LL) cells was determined (in vivo); type: functional, Mus musculus
Method in brief: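 Mice were inoculated iv with 10^6 Lewis lung cells. Drug was given ip in 0.1 mL 30% v/v EtOH/water on days 5, 9 and 13. The optimal dose (mg/kg per day) is the one giving maximal increase in life span; survivors were scored at 60 days, in groups of six.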

L1210 [7] = experiment: Tested for comparative cytotoxicity as ratio of IC50 value, relative to 3-substituted derivative (1.00).; type: functional, Mus musculus
L1210 [8] = experiment: Tested for comparative cytotoxicity as ratio of IC50 value, relative to OMe derivative (1.00).; type: functional, Mus musculus
[9] = test system: Lewis lung carcinoma cell line; experiment: as §1; type: functional, Mus musculus; method in brief: as §2
P388 [10] = experiment: as §3; type: functional, organism-based; conditions: Mus musculus; method in brief: as §4
[11] = test system: Lewis lung carcinoma cell line; experiment: Average increase in life span of treated animals over control groups of tumor-bearing untreated animals when given at optimal dose of 25 mg/kg/day; NA means no significant activity (in vivo); type: functional, organism-based; conditions: Mus musculus, in the assay text read “225 mg/kg/day” for “25 mg/kg/day”; method in brief: as §4
P388 [12] = experiment: Average increase in life span of treated animals over control groups of tumor-bearing untreated animals when given at optimal dose of 150 mg/kg/day;NA means no significant activity (in vivo); type: functional, organism-based; conditions: Mus musculus; method in brief: as §4

Row | Compound | Rm [1] | ILS max (P388 [2]) | OD (P388 [3]) [mg/kg/day] | IC50 (L1210 [5]) [nM] | OD [6] [mg/kg/day] | Ratio (L1210 [7]) | Ratio (L1210 [8]) | other results
1 | COc1cc(C(=O)NCCN(C)C)c2nc3ccccc3nc2c1 | -0.25 | 22 | 100 | 830 | 150 |  |  | ILS max [4]: Not significant
2 | COc1ccc2nc3cccc(C(=O)NCCN(C)C)c3nc2c1 | -0.33 | 39 | 100 | 1050 | 150 |  |  | ILS max [4]: Not significant
3 | NC(=O)c1cccc2nc3cccc(Cl)c3nc12 |  |  |  |  |  | 0.07 | 0.2 | 
4 | Cc1ccc2nc3c(C(N)=O)cccc3nc2c1 |  |  |  |  |  | 3.7 | 0.4 | 
5 | Cc1ccc2nc3c(C(=O)NCCN(C)C)cccc3nc2c1 | -0.18 | 29 | 150 | 1500 | 100 |  |  | ILS max [4]: Not significant
6 | Cc1cccc2nc3cccc(C(N)=O)c3nc12 |  |  |  |  |  | 0.1 | 0.9 | 
7 | CN(C)CCNC(=O)c1cc(Cl)cc2nc3ccccc3nc12 | -0.06 | 106 | 150 | 160 | 150 |  |  | ILS max [9]: 63
8 | CN(C)CCNC(=O)c1cccc2nc3c(Cl)cccc3nc12 | -0.18 | 56 | 150 | 780 | 150 |  |  | ILS max [9]: 49
9 | Cc1cccc2nc3cccc(C(=O)NCCN(C)C)c3nc12 | -0.23 | 45 | 65 | 42 | 65 |  |  | ILS max [9]: 62
10 | CN(C)CCNC(=O)c1c(Cl)ccc2nc3ccccc3nc12 | -0.27 |  | 100 | 14900 |  |  |  | ILSmax (P388 [10]): Not significant
11 | COc1ccc(C(N)=O)c2nc3ccccc3nc12 |  |  |  |  |  | 0.6 | 1 | 
12 | CN(C)CCNC(=O)c1cccc2nc3ccc(Cl)cc3nc12 | -0.2 | 64 | 100 | 670 | 100 |  |  | ILS max [9]: 64
13 | NC(=O)c1cccc2nc3ccc(Cl)cc3nc12 |  |  |  |  |  | 4.2 | 0.6 | 
14 | COc1cccc2nc3c(C(N)=O)cccc3nc12 |  |  |  |  |  | 6 | 1 | 
15 | CN(C)CCNC(=O)c1cccc2nc3ccc4ccccc4c3nc12 | -0.05 | 98 | 30 | 33 | 45 |  |  | ILS max [9]: 56
16 | CN(C)CCNC(=O)c1cc2ccccc2c2nc3ccccc3nc12 | 0.11 | 84 | 65 | 170 | 65 |  |  | ILS max [4]: Not significant
17 | Cc1cccc2nc3c(C(=O)NCCN(C)C)cccc3nc12 | -0.01 | 58 | 150 | 820 | 150 |  |  | ILS max [4]: Not significant
18 | COc1ccc2nc3c(C(=O)NCCN(C)C)cccc3nc2c1 | -0.27 |  | 100 | 4100 | 150 |  |  | ILSmax (P388 [10]): Not significant; ILSmax [4]: Not significant
19 | Cc1cccc2nc3c(C(N)=O)cccc3nc12 |  |  |  |  |  | 2 | 0.6 | 
20 | CN(C)CCCNC(=O)c1cccc2nc3ccccc3nc12 | -0.21 |  | 150 | 1500 | 225 |  |  | ILSmax [11]: Not significant; ILSmax (P388 [12]): Not significant
21 | COc1cccc2nc3c(C(=O)NCCN(C)C)cccc3nc12 | -0.44 |  | 150 | 5000 |  |  |  | ILSmax (P388 [10]): Not significant
22 | Cc1ccc(C(N)=O)c2nc3ccccc3nc12 |  |  |  |  |  | 1 | 0.7 | 
